ChEMBL document CHEMBL3351477, “A C-14 labeled Py-Im polyamide localizes to a subcutaneous prostate cancer tumor” (Bioorg Med Chem, 2014)

How the values were obtained:
[1] = tested on: Kidney; assay: Drug level in human LNCaP cells xenografted NSG mouse kidney at 20 nmol, ip measured after 24 hrs by liquid scintillation counting method; format: ADME, organism-based; conditions: in vivo
Method in brief: (§1)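 Male NSG mice bearing subcutaneous flank LNCaP xenografts. The graft was 2.5M cells in 200 μL of 1:1 culture medium/matrigel, using cells at or below passage 25 with >90% viability by trypan blue. C-14 labeled compound was given i.p. at 20 nmol per animal 4-8 weeks after engraftment. Mice were euthanized by CO2. Tumor, kidney, liver and lung were excised.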

[2] = tested on: Liver; assay: Drug level in human LNCaP cells xenografted NSG mouse liver at 20 nmol, ip measured after 24 hrs by liquid scintillation counting method; format: ADME, organism-based; conditions: in vivo; method in brief: as §1
[3] = tested on: Lung; assay: Drug level in human LNCaP cells xenografted NSG mouse lung at 20 nmol, ip measured after 24 hrs by liquid scintillation counting method; format: ADME, organism-based; conditions: in vivo; method in brief: as §1
[4] = tested on: Tumour; assay: Drug level in human LNCaP cells xenografted NSG mouse tumor at 20 nmol, ip measured after 24 hrs by liquid scintillation counting method; format: ADME, organism-based, Neoplasm; conditions: in vivo; method in brief: as §1
[5] = tested on: Liver; assay: Drug level in human LNCaP cells xenografted NSG mouse liver at 20 nmol, ip measured after 24 hrs by liquid scintillation counting method relative to lung; format: ADME, organism-based; conditions: in vivo; method in brief: as §1
[6] = tested on: Tumour; assay: Drug level in human LNCaP cells xenografted NSG mouse tumor at 20 nmol, ip dosed on days 1, 4 and 7 measured 24 hrs after last dose by liquid scintillation counting method; format: ADME, organism-based, Neoplasm; conditions: in vivo, read-out: Drug uptake; method in brief: as §1
[7] = tested on: Tumour; assay: Drug level in human LNCaP cells xenografted NSG mouse tumor at 20 nmol, ip dosed on days 1, 4 and 7 measured 24 hrs after last dose by liquid scintillation counting method relative to single injection dose; format: ADME, organism-based, Neoplasm; conditions: in vivo; method in brief: as §1
[8] = tested on: Tumour; assay: Drug level in human LNCaP cells xenografted NSG mouse tumor at 20 nmol, ip measured up to 1 to 7 days by liquid scintillation counting method; format: ADME, organism-based, Neoplasm; conditions: in vivo; method in brief: as §1
[9] = tested on: Lung; assay: Drug level in human LNCaP cells xenografted NSG mouse lung at 20 nmol, ip measured up to 1 to 7 days by liquid scintillation counting method; format: ADME, organism-based; conditions: in vivo; method in brief: as §1
[10] = tested on: Kidney; assay: Drug level in human LNCaP cells xenografted NSG mouse kidney at 20 nmol, ip dosed on days 1, 4 and 7 measured 24 hrs after last dose by liquid scintillation counting method relative to single injection dose; format: ADME, organism-based; conditions: in vivo; method in brief: as §1
[11] = tested on: Kidney; assay: Drug level in human LNCaP cells xenografted NSG mouse kidney at 20 nmol, ip measured up to 1 to 7 days by liquid scintillation counting method; format: ADME, organism-based; conditions: in vivo; method in brief: as §1
[12] = tested on: Tumour; assay: Drug level in human LNCaP cells xenografted NSG mouse tumor at 20 nmol, ip measured after 4 hrs by liquid scintillation counting method relative to liver; format: ADME, organism-based; conditions: in vivo; method in brief: as §1
[13] = tested on: Liver; assay: Drug level in human LNCaP cells xenografted NSG mouse liver at 20 nmol, ip measured up to 1 to 7 days by liquid scintillation counting method; format: ADME, organism-based; conditions: in vivo; method in brief: as §1
[14] = tested on: Tumour; assay: Drug level in human LNCaP cells xenografted NSG mouse tumor at 20 nmol, ip measured after 24 hrs by liquid scintillation counting method relative to other tissues; format: ADME, organism-based, Neoplasm; conditions: in vivo; method in brief: as §1
[15] = tested on: Liver; assay: Drug level in human LNCaP cells xenografted NSG mouse liver at 20 nmol, ip dosed on days 1, 4 and 7 measured 24 hrs after last dose by liquid scintillation counting method relative to single injection dose; format: ADME, organism-based; conditions: in vivo; method in brief: as §1
[16] = tested on: Liver; assay: Drug level in human LNCaP cells xenografted NSG mouse liver at 20 nmol, ip measured after 24 hrs by liquid scintillation counting method relative to kidney; format: ADME, organism-based; conditions: in vivo; method in brief: as §1
[17] = tested on: Tumour; assay: Drug level in human LNCaP cells xenografted NSG mouse tumor at 20 nmol, ip measured after 24 hrs by liquid scintillation counting method relative to liver; format: ADME, organism-based; conditions: in vivo; method in brief: as §1

| Drug uptake [1] | Drug uptake [2] | Drug uptake [3] | Drug uptake [4] | fold change (FC) [5] | concentration [6] [nM] | fold change (FC) [7] | Drug uptake [8] [mg/kg] | Drug uptake [9] [mg/kg] | fold change (FC) [10] | Drug uptake [11] [mg/kg] | fold change (FC) [12] | Drug uptake [13] [mg/kg] | fold change (FC) [14] | fold change (FC) [15] | fold change (FC) [16] | concentration ([4]; read-out: Drug uptake) [nM] | fold change (FC) [17] | SMILES |
| --- | --- | --- | --- | --- | --- | --- | --- | --- | --- | --- | --- | --- | --- | --- | --- | --- | --- | --- |
| Active | Active | 0.93 mg/kg | Active | – | – | – | – | – | – | – | – | – | – | – | – | – | – | CN(CCCNC(=O)c1cc(NC(=O)c2cc(NC(=O)c3cc(NC(=O)c4nc(NC(=O)[C@H](N)CCNC(=O)c5cc(NC(=O)c6cc(NC(=O)c7cc(NC(=O)c8nccn8C)cn7C)cn6C)cn5C)cn4C)cn3C)cn2C)cn1C)CCCN[14C](=O)c1cccc([14C](=O)O)c1 |
| Active | Active | Active | Active | – | – | – | – | – | – | – | – | – | – | – | – | – | – | C[14C](=O)N[C@H](CCNC(=O)c1cc(NC(=O)c2cc(NC(=O)c3cc(NC(=O)c4nccn4C)cn3C)cn2C)cn1C)C(=O)Nc1cn(C)c(C(=O)Nc2cc(C(=O)Nc3cc(C(=O)Nc4cc(C(=O)NCCCN(C)CCCNC(=O)c5cccc(C(=O)O)c5)n(C)c4)n(C)c3)n(C)c2)n1 |
| 0.25 mg/kg | 1.04 mg/kg | 0.12 mg/kg | – | 8.7 | 2500 | 2.4 | 0.45 | 0.06 | 1.8 | 0.05 | 2 | 0.27 | 2 | 1.8 | 4.2 | 1060 | 1.5 | CC(=O)N[C@H](CCNC(=O)c1cc(NC(=O)c2cc(NC(=O)c3cc(NC(=O)c4nccn4C)cn3C)cn2C)cn1C)C(=O)Nc1cn(C)c(C(=O)Nc2cc(C(=O)Nc3cc(C(=O)Nc4cc(C(=O)NCCCN(C)CCCN[14C](=O)c5cccc([14C](=O)O)c5)n(C)c4)n(C)c3)n(C)c2)n1 |
